Assay results published in PubChem BioAssay AID775 (SRMLSC, 2007).
Among all 130,000 compounds or so, about 900 (0.69%) were called active.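 Rule for the calls: active = inhibition above a set limit, placed 3 SD over the median of all compounds (cut at about 26% in these data); inactive = the rest.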 For the sample, actives were picked, then their nearest neighbours and some compounds at random.

assay: compounds extending yeast replicative lifespan, primary screen, S. cerevisiae, OD615 (AID 775);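 note: 0% = nicotinamide-treated wells and 100% = cells grown without nicotinamide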; conditions: S. cerevisiae growth with nicotinamide, at 10 µM, active compounds read high, deaD strain in restrictive glucose medium
Outline: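 Measured by: optical density (absorbance) at 615 nm; System: modified budding yeast, DeaD strain; Medium: restrictive CSMM-D dextrose medium; Timing: 4 h preincubation then 48 h treatment at 30 °C.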

Inhibition of the nicotinamide effect, inactive:
COc1ccc(/C=C(/CC(=O)Nc2ccc(C)cc2)c2nc3ccccc3s2)cc1 -0.84%, O=c1c2ccccc2nc(CSc2nnnn2-c2ccccc2)n1-c1ccccc1 -5.7%, C/C(=N/NC(=O)CSc1ccccn1)c1ccc([N+](=O)[O-])cc1 1.62%, COc1ccc(C2=NOC(COC(=O)c3ccc4ccccc4n3)C2)cc1 (stereo not drawn) -3.92%, O=C(Cc1ccccc1)NCc1ccc(F)cc1 -0.44%, Cc1ccc2sc(NNC(=O)c3ccc4c(c3)OCCO4)nc2c1C 0%, S=C1Nc2cc(Cl)ccc2Sc2ccccc21 2.87%, O=C(COC(=O)CCCNC(=O)c1ccc(Cl)cc1)Nc1cc(Cl)ccc1Cl 5.47%, O=C(N/N=C/c1coc2ccccc2c1=O)c1cc2ccccc2o1 19.2%, COc1ccc(C(=O)NNS(=O)(=O)c2ccc(C)cc2)cc1 3.8%, CCS(=O)(=O)Nc1cccc(-c2cc(-c3ccccc3)c3cc(C)ccc3n2)c1 1.36%, CC1(c2ccccc2)CC(C)(C)N(C(=O)c2cc([N+](=O)[O-])cc([N+](=O)[O-])c2)c2ccccc21 (stereo not drawn) -0.09%, O=C(Nc1ccc2ccccc2c1)/C(=C/c1cccc(Br)c1)NC(=O)c1ccco1 -1.18%, CCOC(=O)N1CCN(C(c2cccnc2)c2ccc3cccnc3c2O)CC1 (stereo not drawn) -7.28%, COc1ccc(COC(=O)N/N=C(\C)CC(=O)Nc2ccc(Cl)cc2)cc1 -3.92%, Cc1ccccc1C(OCCN(C)C)C1CCCCC1 (stereo not drawn) -0.42%, CN(c1ccccc1)S(=O)(=O)c1cccc(NC(=O)Cc2c(F)cccc2Cl)c1 1.53%, NS(=O)(=O)c1ccc(CNC(=O)c2ccc(Cl)cc2[N+](=O)[O-])cc1 3.9%, O=C(NC(=O)c1ccccc1)NC(=O)c1ccccc1 -15.8%, Nc1nc(SCC(=O)NNc2c(Cl)cc(Cl)cc2Cl)n[nH]1 1.57%, O=C(Nc1cc(C(F)(F)F)ccc1Cl)C(=O)N1CCCCC1 -4.64%, COc1ccccc1NC(=O)CCCc1c[nH]c2ccccc12 -7.92%, Cc1ccc(S(=O)(=O)N(CC(=O)Nc2cccc([N+](=O)[O-])c2)Cc2ccc(Cl)cc2)cc1 -5.04%, COC(=O)c1cn(C)c2ccc(S(=O)(=O)N3CC(C)CC(C)C3)cc2c1=O (stereo not drawn) -19.7%, N#Cc1ccc(N2Cc3ccccc3/C2=N/C(=O)Nc2ccc(Cl)cc2)cc1 -2.85%, COC(=O)c1ccc(NC(=O)Nc2ccc(C)cc2)cc1 -13.6%, Cc1noc(/C=C/c2ccco2)c1S(=O)(=O)N1CCC(C(=O)Nc2ccc(Cl)cn2)CC1 10.7%, O=C(/C=C\NCC(=O)c1ccccc1)c1ccccc1 3.73%, Cc1cc(=O)[nH]c(SCC(N)=O)c1C#N -13.6%, O=C(COC(=O)/C=C/c1nc2ccccc2s1)Nc1ccccc1Oc1ccccc1 -1.04%, Cc1cccc(CC(=O)N2CCN=C2SCc2ccc([N+](=O)[O-])cc2)c1 -1.98%, CCCn1c(=O)c(-c2ccccc2)c(O)c2ccccc21 3.34%, CC(C)(C)OC(=O)N/N=C/c1ccc(C(=O)O)cc1 -2.34%, O=C(CN1C2=NCCN2c2ccccc21)c1cccs1 0.42%, CCN(CC)c1ccc([N+](=O)[O-])cc1C(=O)O 4.32%, CC(=O)Nc1ccc(S(=O)(=O)NC2(C(F)(F)F)C(=O)Nc3c2c(=O)[nH]c(=O)n3Cc2ccccc2)cc1 (stereo not drawn) 2.33%, COc1cccc(NC(=O)Cc2ccc(C)cc2)c1 -12.4%, O=C(NCCc1ccccc1)C1CCC(Cn2c(=O)c3ccccc3n(Cc3cccnc3)c2=O)CC1 (stereo not drawn) 0.76%, Cc1cc(C)c(NC(=O)c2oc3ccccc3c2COc2ccccc2)c(C)c1 0.31%, O=C(O)c1cccc(N2C(=O)Nc3ccccc3N2O)c1 4.66%, Oc1ccc(Cl)cc1/C=N/c1nc2ccccc2[nH]1 6.53%, O=C1CC(c2cccc(Cl)c2)CC(O)=C1C=Nc1ccccc1 (stereo not drawn) -1.47%, Cc1cc(C(=O)COc2ccccc2[N+](=O)[O-])c(C)n1-c1cccc(S(=O)(=O)N2CCOCC2)c1 1.02%, COc1cc(OC)c(-n2cc(-c3ccc(Cl)cc3)[nH]c2=O)cc1Cl -0.64%, COc1ccc(CNc2ccc3c(c2)CCC3)cc1OC -10.1%, Cc1ccc(-c2nnc(SCC(=O)N/N=C/c3cccs3)n2-c2ccc(C)cc2)cc1 -1.13%, S=C(NCCc1ccccc1)NCC1CCCO1 (stereo not drawn) 1.76%, Cc1cccc(NC(=S)Nc2ccc3cn[nH]c3c2)c1 3.23%, COc1ccc(S(=O)(=O)Nc2c(C)n(C)n(-c3ccccc3)c2=O)cc1 -9.71%, Cc1nccn1CC(=O)N/N=C/c1ccc(O)c(O)c1 0.31%, CCOC(=O)c1c(NC(=O)C2(C)Cc3ccccc3C(=O)O2)sc2c1CCCC2 (stereo not drawn) 1.18%, O=C(CCCO)N/N=C/c1cc(Br)ccc1O 25%

Inhibition of the nicotinamide effect, active:
CCCN1C(=O)C(Cc2nc3ccccc3c(=O)n2-c2ccccc2)c2cc(C)ccc21 (stereo not drawn) 38.7%, O=C(O)c1cccc2c1C(=O)N(C1CCCCC1)C2 63.7%, CNC(=O)/C(C#N)=C/c1c(F)cccc1Cl 43.1%, NC(=S)N/N=C/c1coc2cc(Cl)ccc2c1=O 38.1%, COC(=O)c1ccc(/C=N\n2c(C)nnc2C)cc1 27.3%, CC1CC(C)CN(S(=O)(=O)c2cccc(C(=O)N3C(=O)c4cccc(N)c4C3=O)c2)C1 (stereo not drawn) 86.5%, O=C1Cc2ccccc2Sc2ccc(Cl)cc21 38.7%, CC(=C1C(=O)c2ccccc2C1=O)N1CCN(c2ccccn2)CC1 54.4%, CC12CN3CC(C)(CN(C1)C3c1ccc(Cl)cc1Cl)C2=O (stereo not drawn) 30.1%, COc1ccc([C@H]2[C@H](C(C)=O)N3N=Cc4ccccc4C3C23C(=O)OC(C)(C)OC3=O)cc1 (stereo partly drawn) 30.5%, CC1Cc2ccccc2N1C(=O)Cn1cnc2ccccc2c1=O (stereo not drawn) 55.5%
